Here are results for 2 compounds from publication PMC9358627 (Journal of clinical pharmacology, 2021).

In general, AUC(0-t) refers to the area under the concentration-time curve up to a stated or last time point. Low readings indicate low exposure, high ones high exposure. One may read the AUC as concentration integrated over time.

Like-named read-outs stand apart in the source and are kept apart here.

Data set [1] is classed as in vivo, human. Particulars: for AUC: Mycophenolic acid AUC6-12hr. A digest of the protocol:
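Steady state with the same oral dose for ≥7 days, calcineurin inhibitor co-therapy. Pre-dose sample, then dosing ~7 AM, meals at 4 h, serial sampling over 12 h. Plasma iced, centrifuged, stored −70°C. LC/MS of test compound and its glucuronide, LLOQ 0.072 µg/mL. Non-compartmental AUC0-12h by linear trapezoidal rule. […] AUC6-12h/AUC0-12h gauges enterohepatic circulation.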

Data set [2] is classed as in vivo. The following applies: human, plasma, oral, C12hr, phenotypic mean (±95% CI). A digest of the protocol: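 Stable kidney transplant recipients had held fixed doses for ≥7 days. Around 7 AM, after a 0-h draw, they took the oral test compound with a calcineurin inhibitor. Plasma was sampled serially over 12 h, iced, spun and stored at −70°C. LC/MS with internal standards (LLOQ 0.072 µg/mL) gave the 12-h trough. Three ABCC2 SNPs were TaqMan-genotyped in duplicate. THESIAS maximum-likelihood analysis estimated haplotype phenotypic means with 95% CI.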

For data set [3] the following is noted: following oral drug administration; attributed to enterohepatic circulation; ref [8],[12]; cited from earlier work.
Data set [4] in a line: Mycophenolic acid pharmacokinetic parameters by individual ABCC2 SNP genotype. In kind it is in vivo. Particulars: human, plasma, oral, mean; for AUC(0-t): Mycophenolic acid AUC0-12hr; for clearance: Mycophenolic acid Clearance. An outline of the steps:
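Stable transplant recipients were studied at steady state. Oral test compound was given with a calcineurin inhibitor, with meals 4 h post-dose. Serial 12-h plasma was analysed by LC/MS (standard curve 0.145–15.5 µg/mL). AUC0-12h came from the linear trapezoidal rule, non-compartmental. […] ABCC2 −24C>T, 1249G>A and 3972C>T were genotyped by TaqMan allelic discrimination, 10 ng DNA, in duplicate.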

The conditions of data set [5]: human, in vivo, oral. An outline of the steps: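 Patients at steady state, same oral calcineurin inhibitor dose for ≥7 days. 0-h blood drawn before the ~7 AM dose to give trough. Samples iced, centrifuged, harvested within 60 min, stored −70°C until assay.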
[6] abbreviates: ABCC2 1249 G>A (rs2273697) All, N=147.
The mark [7] stands for this setting: ABCC2 3972 C>T (rs 3740066) All, N=146.
Where [8] appears, read: ABCC2 −24C>T (rs717620) All, N=147.

As for `COc1c(C)c2c(c(O)c1C/C=C(\C)CCC(=O)O)C(=O)OC2` [Mycophenolic acid, mycophenolic acid], the “Mycophenolic acid CL/F” value in data set [1] (All (N=147), steady state, oral, mean ± SD) amounted to 15.99 ± 9.41 L/h; in data set [1] (Cyclosporine Group (n=80), mycophenolate mofetil, mean ± SD), 20.50 ± 9.99 L/h; in data set [1] (Tacrolimus Group (n=67), enteric-coated mycophenolate sodium, mean ± SD), 10.60 ± 4.71 L/h. For the same compound, the “Enterohepatic Recirculation, patients” value in data set [1] (Cyclosporine (n=80), 36 patients) is 36 (45.0%); in data set [1] (Tacrolimus (n=67), 52 patients), 52 (77.61%). The “Mycophenolic acid AUC0-12hr” value in data set [1] (Cyclosporine Group (n=80), mean ± SD) came out at 40.82 ± 17.60 mg●hr/L. Besides, the area under the curve AUC(0-t) amounted to 68900 ± 30900 ng·h/mL in data set [1] (human, plasma, oral, Mycophenolic acid AUC0-12hr, Tacrolimus Group (n=67), mean ± SD); 53600 ng·h/mL in data set [4] (setting [6]); 53400 ng·h/mL in data set [4] (setting [7]); 53600 ng·h/mL in data set [4] (setting [8]). In addition, the AUC amounted to 19100 ± 15200 ng·h/mL in data set [1] (human, plasma, oral, All (N=147), mean ± SD); 13100 ± 7150 ng·h/mL in data set [1] (human, plasma, oral, Cyclosporine Group (n=80), mean ± SD); 26200 ± 18800 ng·h/mL in data set [1] (human, plasma, oral, Tacrolimus Group (n=67), mean ± SD). For the same compound, the “patients achieving the therapeutic range of AUC0-12h from 30 to 60 mg●h/L” value came to 56.3% in data set [1] (patients receiving cyclosporine) and 34.3% in data set [1] (tacrolimus group). In addition, the slower apparent clearance in data set [1] (tacrolimus group compared with cyclosporine group) was 48%. For the same compound, in data set [1] (tacrolimus regimen), the “patients exhibiting enterohepatic circulation” value is recorded as “More than 75%”. The concentration at 12 h in data set [2] (All (N=147), variant haplotype (CGT)) stood at 1010 ng/mL; in data set [2] (All (N=147), wildtype haplotype (CGC)) it was 1630 ng/mL; in data set [2] (Cyclosporine Group (n=80), variant haplotype (CGT)), 783 ng/mL; in data set [2] (Cyclosporine Group (n=80), wildtype haplotype (CGC)) it was 965 ng/mL; in data set [2] (Tacrolimus Group (n=67), variant haplotype (CGT)) it was 1330 ng/mL; in data set [2] (Tacrolimus Group (n=67), wildtype haplotype (CGC)), 2250 ng/mL. In addition, the “secondary mycophenolic acid peak, time of appearance” value in data set [3] is 6 to 12 h. Moreover, the clearance in data set [4] (setting [6]) was 266 mL/min; in data set [4] (setting [7]), 268 mL/min; in data set [4] (setting [8]) it was 266 mL/min.
In data set [5], `C=CC[C@@H]1/C=C(\C)C[C@H](C)C[C@H](OC)[C@H]2O[C@@](O)(C(=O)C(=O)N3CCCC[C@H]3C(=O)O[C@H](/C(C)=C/[C@@H]3CC[C@@H](O)[C@H](OC)C3)[C@H](C)[C@@H](O)CC1=O)[C@H](C)C[C@@H]2OC` [Tacrolimus, tacrolimus] gave a concentration at 0 h of 7.2 ± 1.89 ng/mL.
